Measurements from PubChem BioAssay AID588788 (The Scripps Research Institute Molecular Screening Center, 2011).
Active and inactive are the calls of the source.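 How the source made its calls: active means compound seen by mass spectrometry to covalently label the enzyme's active site serine; inactive means no covalent labeling seen.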

Target: Platelet-activating factor acetylhydrolase (Homo sapiens) (UniProt Q13093)
Assay: covalent active-site labeling of pPAFAH, late-stage follow-up, mechanism study, biochemical, LC-MS/MS (AID 588788)
Conditions: purified recombinant pPAFAH
Summary of the method: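 Assay system: recombinant human pPAFAH hydrophobic-patch triple mutant / Medium: DPBS buffer / Compound dosing: one dose, 100 µM final / Times: compound exposure 60 min, 37 °C / Evaluation: catalytic serine covalent adduct presence / Benchmarks: DMSO-only enzyme sample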

Chain of Platelet-activating factor acetylhydrolase (Homo sapiens) (Q13093 42-441 I120A/L123A/L124A limits assumed): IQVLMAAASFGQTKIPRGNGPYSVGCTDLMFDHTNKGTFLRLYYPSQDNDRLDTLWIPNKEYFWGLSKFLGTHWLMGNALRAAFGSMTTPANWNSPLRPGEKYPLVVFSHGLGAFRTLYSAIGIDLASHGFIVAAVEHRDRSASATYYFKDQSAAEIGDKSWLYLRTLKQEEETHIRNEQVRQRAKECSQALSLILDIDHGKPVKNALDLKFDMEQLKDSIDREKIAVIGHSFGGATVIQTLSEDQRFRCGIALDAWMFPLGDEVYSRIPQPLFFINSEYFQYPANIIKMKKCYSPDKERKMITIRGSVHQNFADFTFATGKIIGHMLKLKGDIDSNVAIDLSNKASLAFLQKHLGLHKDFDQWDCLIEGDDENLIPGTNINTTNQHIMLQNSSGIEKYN

outcome: active; covalent
SMILES: Cc1cc(N2CCN(C(=O)Oc3ccc(-c4ccccc4)cn3)CC2)c2ccccc2n1
